Source: ChEMBL document CHEMBL2062416, “Synthesis and biological evaluation of some novel 1-indanone thiazolylhydrazone derivatives as anti-Trypanosoma cruzi agents” (Eur J Med Chem, 2012)

What was measured:
[1] = tested on: Trypanosoma cruzi; test: Trypanocidal activity against amastigotes of Trypanosoma cruzi expressing beta-galactosidase gene infected in mouse J774 cells assessed as inhibition of parasite growth after 7 days; type: functional, organism-based; settings: J774, 168 h
Summary of the method: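 J774 macrophages, 5×10^3/well, infected with β-galactosidase-expressing blood trypomastigotes (clone C4) at 10:1 parasite:cell for 24 h, washed, then compounds (2–100 µM) in phenol red-free RPMI, duplicates, 7 days. Developed with 1% NP-40 and 100 µM CPRG, 4 h 37 °C, A570; uninfected ± compound wells correct colour. IC50 by linear regression of %I against log concentration.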

[2] = molecular target: Cruzipain (Trypanosoma cruzi) (UniProt P25779); test: Inhibition of epimastigotes of Trypanosoma cruzi cruzipain using Bz-Pro-Phe-Arg-pNA as substrate at 10 uM by spectrophotometric analysis
Chain of Cruzipain (Trypanosoma cruzi) (P25779 123-467 limits assumed): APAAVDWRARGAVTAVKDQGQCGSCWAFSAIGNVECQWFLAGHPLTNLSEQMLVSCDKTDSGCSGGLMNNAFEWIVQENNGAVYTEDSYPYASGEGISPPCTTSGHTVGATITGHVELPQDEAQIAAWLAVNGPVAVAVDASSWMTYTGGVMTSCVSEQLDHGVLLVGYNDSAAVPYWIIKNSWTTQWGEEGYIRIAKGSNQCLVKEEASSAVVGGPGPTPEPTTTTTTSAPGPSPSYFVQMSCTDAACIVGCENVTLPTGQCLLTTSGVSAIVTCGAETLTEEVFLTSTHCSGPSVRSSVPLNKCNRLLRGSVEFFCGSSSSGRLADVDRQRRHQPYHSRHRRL
Summary of the method: (§1)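 Cruzipain purified from epimastigote cell-free extract by ConA-Sepharose affinity chromatography. 1 mL reaction: Tris-acetate pH 8.2 (50 µmol), 2-mercaptoethanol (10 µmol), Bz-Pro-Phe-Arg-pNA (0.3 µmol); followed at 410 nm. Compounds added in DMSO; vehicle controls with matching DMSO; E-64 reference inhibitor. Percent inhibition relative to enzyme without drug.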

[3] = tested on: Trypanosoma cruzi; test: Trypanocidal activity against epimastigotes of Trypanosoma cruzi Tulahuen 2 assessed as inhibition of parasite growth after 4 days by trypan blue staining; type: functional, organism-based; settings: Tulahuen 2, 96 h
Summary of the method: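 Epimastigotes (Tulahuen, Tul 2) from 5-day cultures grown at 28 °C in liver/infusion medium with hemin, started at 1.5–2.5×10^6 cells/mL, exposed 4 days to compounds (typically 1.50–15 or 0.5–2.5 µM), triplicate; benznidazole 2.50–15 µM positive control. Motile cells counted in Neubauer chamber; %I from density change versus untreated; IC50 by linear regression on log concentration.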

[4] = tested on: Vero; test: Cytotoxicity against african green monkey Vero cells up to 100 uM after 24 hrs by MTT assay; type: cell-based; settings: chlorocebus sabaeus
Summary of the method: (§2)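 Vero cells grown in MEM or RPMI with 10% FBS, penicillin, streptomycin, glutamine; seeded at 9×10^5 cells/mL, compounds (12.5–200.0 µM) added after 48 h, 24 h exposure. PBS wash, MTT at 0.5 mg/mL final, 1 h 37 °C, formazan dissolved in DMSO, A570 with blank subtraction. Repeated at least three times, four samples per assay.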

[5] = molecular target: Cruzipain (Trypanosoma cruzi) (UniProt P25779); test: Inhibition of epimastigotes of Trypanosoma cruzi cruzipain using Bz-Pro-Phe-Arg-pNA as substrate at 20 uM by spectrophotometric analysis; summary of the method: as §1
[6] = molecular target: Cruzipain (Trypanosoma cruzi) (UniProt P25779); test: Inhibition of epimastigotes of Trypanosoma cruzi cruzipain using Bz-Pro-Phe-Arg-pNA as substrate at 50 uM by spectrophotometric analysis; summary of the method: as §1
[7] = tested on: Trypanosoma cruzi; test: Trypanocidal activity against bloodstream trypomastigotes of Trypanosoma cruzi infected in mouse blood assessed as lytic effect after 24 hrs; type: functional, organism-based
Summary of the method: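 Blood from infected CF1 mice (Tulahuen, Tul 2) diluted to 1.5×10^6 trypomastigotes/mL; compounds 0.30–350 µM, duplicates, 24 h. Live parasites counted in Neubauer chamber; %I = [1−CDt/CDc]×100 versus untreated. IC50 by linear regression of %I on log concentration. Means ± SD of three experiments.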

[8] = tested on: Trypanosoma cruzi; test: Inhibition of ergosterol biosynthesis in epimastigotes of Trypanosoma cruzi assessed as ratio of squalene/ergosterol at 25 uM after 24 hrs by TLC analysis (reference value: 0.76); type: functional
[9] = Cytotoxicity against african green monkey Vero cells after 24 hrs by MTT assay; type: cell-based; settings: chlorocebus sabaeus; summary of the method: as §2

inhibition [2] [%] | inhibition [5] [%] | inhibition [6] [%] | SMILES | IC50 [1] [µM] | IC50 [3] [µM] | Activity [4] | IC50 [7] [µM] | Ratio [8] | CC50 at 24 h [9] [µM]
3 | 0 | 0 | Cc1ccc(-c2csc(N/N=C3\CCc4ccc(C)cc43)n2)cc1 | 0.27 | 4.08 | Non-toxic | 49.5 | 0.8 | 
3 | 0 | 0 | Cc1cccc2c1CC/C2=N\Nc1nc(-c2ccccc2)cs1 | 0.68 | 7.08 | Non-toxic | 48.9 |  | 
8 | 5 | 5 | Cc1ccc(-c2csc(N/N=C3\CCc4ccccc43)n2)cc1 |  | > 15 | Non-toxic | > 500 | 0.76 | 
3 | 0 | 3 | Cc1cccc2c1CC/C2=N\Nc1nc(-c2ccc(Cl)cc2)cs1 | 0.09 | 4.53 | Non-toxic | 20 | 1.25 | 
0 | 0 | 0 | COc1cc2c(cc1OC)/C(=N/Nc1nc(-c3ccc(C)cc3)cs1)CC2 | 7.72 | > 15 | Non-toxic | 69.6 |  | 
0 | 0 | 0 | Cc1ccc(-c2csc(N/N=C3\CCc4cc(C)ccc43)n2)cc1 | 1.35 | 5.24 | Non-toxic | 87 |  | 
62 |  |  | CC(C)C[C@H](NC(=O)[C@H]1O[C@@H]1C(=O)O)C(=O)NCCCCN=C(N)N |  |  |  |  |  | 
3 | 0 | 0 | Cc1ccc2c(c1)/C(=N/Nc1nc(-c3ccccc3)cs1)CC2 | 3.96 | 4.27 | Non-toxic | 22.7 |  | 

The next lines start with the compound.

SMILES | inhibition [2] [%] | inhibition [5] [%] | inhibition [6] [%] | IC50 [1] [µM] | IC50 [3] [µM] | Activity [4] | IC50 [7] [µM] | Ratio [8] | CC50 at 24 h [9] [µM]
COc1cccc2c1CC/C2=N\Nc1nc(-c2ccc(Cl)cc2)cs1 | 0 | 0 | 0 | 0.84 | 11.8 | Non-toxic | 19.7 |  | 
Cc1ccc(-c2csc(N/N=C3\CCc4c(C)cccc43)n2)cc1 | 4 | 2 | 0 | 0.72 | 4.36 | Non-toxic | 17.2 | 2.92 | 
Clc1ccc(-c2csc(N/N=C3\CCc4ccccc43)n2)cc1 |  |  |  |  | 8.62 | Non-toxic | 308 |  | 
COc1cc2c(cc1OC)/C(=N/Nc1nc(-c3ccc(Cl)cc3)cs1)CC2 |  |  |  |  | 7.17 | Non-toxic | 404 |  | 
c1ccc(-c2csc(N/N=C3\CCc4ccccc43)n2)cc1 |  |  |  |  | 19 | Non-toxic | > 500 |  | 
Cc1ccc2c(c1)CC/C2=N\Nc1nc(-c2ccccc2)cs1 |  |  |  |  | 4.69 | Non-toxic | 172 |  | 
COc1cc2c(cc1OC)/C(=N/Nc1nc(-c3ccccc3)cs1)CC2 |  |  |  |  | 10.1 | Non-toxic | 195 |  | 
Cc1ccc2c(c1)CC/C2=N\Nc1nc(-c2ccc(Cl)cc2)cs1 |  |  |  |  | 7.15 | Non-toxic | 372 |  | 
Cc1ccc2c(c1)/C(=N/Nc1nc(-c3ccc(Cl)cc3)cs1)CC2 |  |  |  |  | 8.59 | Non-toxic | 61.1 |  | 
CN(C/C=C/C#CC(C)(C)C)Cc1cccc2ccccc12 [TERBINAFINE] |  |  |  |  |  |  |  | 1.54 | 
O=[N+]([O-])c1cccc2c1CC/C2=N\Nc1nc(-c2ccc(Cl)cc2)cs1 |  |  |  |  | 17.1 | Non-toxic | 597 |  | 
O=C(Cn1ccnc1[N+](=O)[O-])NCc1ccccc1 [BENZNIDAZOLE] |  |  |  |  | 5.39 |  | 30.3 |  | 82.8
